The values below come from ChEMBL document CHEMBL1139434, “Highly potent 1-aminocyclohexane-1-carboxylic acid substituted V2 agonists of arginine vasopressin” (J Med Chem, 2004).

Assay [1] is filed under the species Rattus norvegicus. In words: Compound was evaluated for antidiuretic activity with t1/2 of 60 in male rats by modified Burn test. In kind it is functional, Urine.
For assay [2], the species on record is Rattus norvegicus. Kind of assay: (§1) Compound was evaluated for vasopressor activity in phenoxybenzamine-treated male rats. In kind it is functional. A digest of the protocol:
(§2)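 Pressor response measured in phenoxybenzamine-treated male Wistar rats, with synthetic arginine vasopressin as standard. Dose–response curves built from single administrations, or cumulatively without washing between increasing doses. Values are means of three to five separate experiments.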

The species named for assay [3] is Rattus norvegicus. In words: Compound was evaluated for in vitro uterotonic activity in the absence of magnesium ions in female wistar rats. In kind it is functional. The conditions noted are these: for Kb: read-out: pA2 (converted). A digest of the protocol:
(§3)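 Uterus from Wistar females estrogenized 48 h beforehand, tested in vitro in the absence of magnesium ions. Synthetic oxytocin was the standard. Dose–response curves built from single additions, or cumulatively without washing between increasing doses. Values are means of three to five separate experiments.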

The species entered for assay [4] is Rattus norvegicus. In words: Compound was evaluated for antidiuretic activity with t1/2 of 60 min in male rats by modified Burn test; range is 114-257. In kind it is functional, Urine.
The species entered for assay [5] is Rattus norvegicus. Kind of assay: Compound was evaluated for vasopressor activity in phenoxybenzamine-treated male rats; range is 346-370. Type of assay: functional. A digest of the protocol: as §2
The species entered for assay [6] is Rattus norvegicus. Kind of assay: Compound was evaluated for in vitro uterotonic activity in the absence of magnesium ions in female wistar rats; range is 27-63. In kind it is functional. In short, it runs like this: as §3
For assay [7], the species on record is Rattus norvegicus. In words: Compound was evaluated for antidiuretic activity with t1/2 of 60 min in male rats by modified Burn test; range is 1300-1745. In kind it is functional, Urine.
The species named for assay [8] is Rattus norvegicus. Kind of assay: Compound was evaluated for antidiuretic activity with t1/2 of 200 min in male rats by modified Burn test. In kind it is functional, Urine.
The species named for assay [9] is Rattus norvegicus. Described as §1. The settings on record: read-out: pA2 (converted). Type of assay: functional, organism-based. In short, it runs like this:
as §2

The species entered for assay [10] is Rattus norvegicus. Kind of assay: Compound was evaluated for antidiuretic activity with t1/2 of 60 min in male rats by modified Burn test; range is 800-50000. In kind it is functional, Urine.
Assay [11] is filed under the species Rattus norvegicus. Kind of assay: Compound was evaluated for in vitro uterotonic activity in the absence of magnesium ions in female wistar rats; range is 1.5-5.1. In kind it is functional. A digest of the protocol:
as §3

The species named for assay [12] is Rattus norvegicus. In words: Compound was evaluated for antidiuretic activity with t1/2 of 60 min in male rats by modified Burn test; range is 750-900. In kind it is functional, Urine.

Where a SMILES comes first, the peptide text is derived from it. [ ]: non-standard residue; d: D form. The star is where a group is joined. Cyclohexylacetyl(1-SH) = O=C(CC1(S)CCCCC1)*; Ac6c = NC1(C(=O)O)CCCCC1

On to `N=C(N)NCCC[C@H](NC(=O)[C@@H]1CCCN1C(=O)[C@@H]1CSSC[C@H](N)C(=O)N[C@@H](Cc2ccc(O)cc2)C(=O)N[C@@H](Cc2ccccc2)C(=O)N[C@@H](CCC(N)=O)C(=O)N[C@@H](CC(N)=O)C(=O)N1)C(=O)NCC(N)=O` [VASOPRESSIN], for which the Activity in assay [1] turned out to be 465 IU/mg; in [2] it was 412 IU/mg; in assay [3] it was 17 IU/mg.

Turning to `NC(=O)CC[C@H](NC(=O)[C@H](Cc1ccccc1)NC(=O)[C@H](Cc1ccc(O)cc1)NC(=O)[C@@H](N)CS)C(=O)N[C@@H](CC(N)=O)C(=O)N[C@@H](CS)C(=O)N1CCC[C@H]1C(=O)N[C@H](CCCN=C(N)N)C(=O)NCC(N)=O`, the Activity in assay [4] is less than 257 IU/mg; in [2], 4.1 IU/mg; in [3] it was 0.4 IU/mg.

Regarding `NC(=O)CC[C@H](NC(=O)[C@H](Cc1ccccc1)NC(=O)[C@H](Cc1ccc(O)cc1)NC(=O)CCS)C(=O)N[C@@H](CC(N)=O)C(=O)N[C@@H](CS)C(=O)N1CCC[C@H]1C(=O)N[C@@H](CCCN=C(N)N)C(=O)NCC(N)=O`, the results for the Activity in assay [5], in assay [6] and in assay [7] were less than 370 IU/mg, less than 63 IU/mg and less than 1745 IU/mg, respectively.

For `CC(C)[C@H](NC(=O)C1(NC(=O)[C@H](Cc2ccc(O)cc2)NC(=O)CC2(S)CCCCC2)CCCCC1)C(=O)N[C@@H](CC(N)=O)C(=O)N[C@@H](CS)C(=O)N1CCC[C@H]1C(=O)N[C@@H](CCCN=C(N)N)C(=O)NCC(N)=O` ({Cyclohexylacetyl(1-SH)}-Y[Ac6c]VNCPRG-NH2), the Activity is reported as less than 4 IU/mg in assay [1] and 0 IU/mg in [2]. For the same compound, the Kb in assay [3] was not below 1000 nM.

Regarding `NC(=O)CC[C@H](NC(=O)C1(NC(=O)[C@H](Cc2ccc(O)cc2)NC(=O)[C@@H](N)CS)CCCCC1)C(=O)N[C@@H](CC(N)=O)C(=O)N[C@@H](CS)C(=O)N1CCC[C@H]1C(=O)N[C@@H](CCCN=C(N)N)C(=O)NCC(N)=O`, the Activity is listed as approximately 1.4 IU/mg in assay [8], approximately 0.1 IU/mg in assay [1], 0.24 IU/mg in [2] and 0 IU/mg in assay [3].

With `NC(=O)CC[C@H](NC(=O)[C@H](Cc1ccccc1)NC(=O)[C@H](Cc1ccc(O)cc1)NC(=O)CC1(S)CCCCC1)C(=O)N[C@@H](CC(N)=O)C(=O)N[C@@H](CS)C(=O)N1CCC[C@H]1C(=O)N[C@@H](CCCN=C(N)N)C(=O)NCC(N)=O` ({Cyclohexylacetyl(1-SH)}-YFQNCPRG-NH2), the Kb in assay [9] was 4.47 nM. In [1], this compound came in with an Activity of 0.03 IU/mg.

`CC(C)[C@H](NC(=O)C1(NC(=O)[C@H](Cc2ccc(O)cc2)NC(=O)CCS)CCCCC1)C(=O)N[C@@H](CC(N)=O)C(=O)N[C@@H](CS)C(=O)N1CCC[C@H]1C(=O)N[C@H](CCCN=C(N)N)C(=O)NCC(N)=O`: the Activity in assay [8] came out at 4500 IU/mg; in [1], 450 IU/mg; in [2], 0 IU/mg; in [3] it was 0 IU/mg.

For the compound `NC(=O)CC[C@H](NC(=O)C1(NC(=O)[C@H](Cc2ccc(O)cc2)NC(=O)[C@@H](N)CS)CCCCC1)C(=O)N[C@@H](CC(N)=O)C(=O)N[C@@H](CS)C(=O)N1CCC[C@H]1C(=O)N[C@H](CCCN=C(N)N)C(=O)NCC(N)=O`, the Activity in assay [8] is approximately 1.4 IU/mg; in [1], approximately 0.1 IU/mg; in assay [2] it was 0 IU/mg; in assay [3], 0 IU/mg.

For the compound `NC(=O)CC[C@H](NC(=O)[C@H](Cc1ccccc1)NC(=O)[C@H](Cc1ccc(O)cc1)NC(=O)CCS)C(=O)N[C@@H](CC(N)=O)C(=O)N[C@@H](CS)C(=O)N1CCC[C@H]1C(=O)N[C@H](CCCN=C(N)N)C(=O)NCC(N)=O`, the Activity in assay [10] is on record as less than 50000 IU/mg; in [11] it was less than 5.1 IU/mg.

Turning to `NC(=O)CC[C@H](NC(=O)[C@H](Cc1ccccc1)NC(=O)C1(NC(=O)CCS)CCCCC1)C(=O)N[C@@H](CC(N)=O)C(=O)N[C@@H](CS)C(=O)N1CCC[C@H]1C(=O)N[C@H](CCCN=C(N)N)C(=O)NCC(N)=O`, the Activity was approximately 50000 IU/mg in [8], approximately 4500 IU/mg in [1] and 0.31 IU/mg in assay [3]. Moreover, the Kb in assay [3] is 316 nM.

With `CC(C)[C@H](NC(=O)[C@H](Cc1ccccc1)NC(=O)[C@H](Cc1ccc(O)cc1)NC(=O)[C@@H](N)CS)C(=O)N[C@@H](CC(N)=O)C(=O)N[C@@H](CS)C(=O)N1CCC[C@H]1C(=O)N[C@@H](CCCN=C(N)N)C(=O)NCC(N)=O` (H-CYFVNCPRG-NH2), the Activity in [1] came to 738 IU/mg; in [2] it was 32 IU/mg.

Consider `CC(C)[C@H](NC(=O)C1(NC(=O)[C@H](Cc2ccc(O)cc2)NC(=O)[C@@H](N)CS)CCCCC1)C(=O)N[C@@H](CC(N)=O)C(=O)N[C@@H](CS)C(=O)N1CCC[C@H]1C(=O)N[C@@H](CCCN=C(N)N)C(=O)NCC(N)=O` (H-CY[Ac6c]VNCPRG-NH2), for which the values for the Activity in [1], in [2] and in assay [3] were less than 0.4 IU/mg, 0 IU/mg and 0 IU/mg, respectively.

For `NC(=O)CC[C@H](NC(=O)[C@H](Cc1ccccc1)NC(=O)C1(NC(=O)[C@@H](N)CS)CCCCC1)C(=O)N[C@@H](CC(N)=O)C(=O)N[C@@H](CS)C(=O)N1CCC[C@H]1C(=O)N[C@H](CCCN=C(N)N)C(=O)NCC(N)=O`, the results for the Kb in [9] and in assay [3] were approximately 1580 nM and approximately 2000 nM, respectively. For the same compound, the Activity in assay [8] is approximately 9300 IU/mg; in [12], less than 900 IU/mg.

`NC(=O)CC[C@H](NC(=O)C1(NC(=O)[C@H](Cc2ccc(O)cc2)NC(=O)CCS)CCCCC1)C(=O)N[C@@H](CC(N)=O)C(=O)N[C@@H](CS)C(=O)N1CCC[C@H]1C(=O)N[C@H](CCCN=C(N)N)C(=O)NCC(N)=O`: the Activity in assay [1] is on record as less than 4 IU/mg; in assay [2], 0 IU/mg; in [3], 0 IU/mg.

`NC(=O)CC[C@H](NC(=O)[C@H](Cc1ccccc1)NC(=O)C1(NC(=O)[C@@H](N)CS)CCCCC1)C(=O)N[C@@H](CC(N)=O)C(=O)N[C@@H](CS)C(=O)N1CCC[C@H]1C(=O)N[C@@H](CCCN=C(N)N)C(=O)NCC(N)=O`: the Activity in assay [8] is listed as approximately 9300 IU/mg; in assay [2] it was 56.6 IU/mg; in assay [12], less than 900 IU/mg. Further, the Kb in assay [3] was approximately 2510 nM.

Regarding `NC(=O)CC[C@H](NC(=O)[C@H](Cc1ccccc1)NC(=O)C1(NC(=O)CC2(S)CCCCC2)CCCCC1)C(=O)N[C@@H](CC(N)=O)C(=O)N[C@@H](CS)C(=O)N1CCC[C@H]1C(=O)N[C@@H](CCCN=C(N)N)C(=O)NCC(N)=O`, the Kb in assay [9] is 55 nM; in assay [3] it was 46.8 nM. For the same compound, the Activity in [8] is approximately 1.4 IU/mg; in assay [1], approximately 0.1 IU/mg.

On to `NC(=O)CC[C@H](NC(=O)[C@H](Cc1ccccc1)NC(=O)C1(NC(=O)CCS)CCCCC1)C(=O)N[C@@H](CC(N)=O)C(=O)N[C@@H](CS)C(=O)N1CCC[C@H]1C(=O)N[C@@H](CCCN=C(N)N)C(=O)NCC(N)=O`, for which the Activity in assay [8] is approximately 50000 IU/mg; in [1], approximately 4500 IU/mg; in [2] it was 17.2 IU/mg; in [3], 0.71 IU/mg. Also, in assay [3], the Kb was 794 nM.

Turning to `NC(=O)CC[C@H](NC(=O)[C@H](Cc1ccccc1)NC(=O)C1(NC(=O)CC2(S)CCCCC2)CCCCC1)C(=O)N[C@@H](CC(N)=O)C(=O)N[C@@H](CS)C(=O)N1CCC[C@H]1C(=O)N[C@H](CCCN=C(N)N)C(=O)NCC(N)=O`, the figures for the Kb in assay [9] and in assay [3] were 234 nM and 47.9 nM, respectively. The Activity in assay [1] was less than 4 IU/mg.

In the case of `CC(C)[C@H](NC(=O)[C@H](Cc1ccccc1)NC(=O)C1(NC(=O)[C@@H](N)CS)CCCCC1)C(=O)N[C@@H](CC(N)=O)C(=O)N[C@@H](CS)C(=O)N1CCC[C@H]1C(=O)N[C@@H](CCCN=C(N)N)C(=O)NCC(N)=O` (H-C[Ac6c]FVNCPRG-NH2), the Activity in [8] was approximately 23000 IU/mg; in assay [1], approximately 2300 IU/mg; in [2], 0.9 IU/mg. Moreover, the Kb in assay [3] is 126 nM.

For the compound `CC(C)[C@H](NC(=O)[C@H](Cc1ccccc1)NC(=O)C1(NC(=O)CCS)CCCCC1)C(=O)N[C@@H](CC(N)=O)C(=O)N[C@@H](CS)C(=O)N1CCC[C@H]1C(=O)N[C@H](CCCN=C(N)N)C(=O)NCC(N)=O`, the figures for the Kb in assay [9] and in assay [3] were 724 nM and 15.5 nM, respectively. Moreover, the results for the Activity in assay [8] and in assay [1] were approximately 50000 IU/mg and approximately 4500 IU/mg, respectively.

Consider `NC(=O)CC[C@H](NC(=O)C1(NC(=O)[C@H](Cc2ccc(O)cc2)NC(=O)CCS)CCCCC1)C(=O)N[C@@H](CC(N)=O)C(=O)N[C@@H](CS)C(=O)N1CCC[C@H]1C(=O)N[C@@H](CCCN=C(N)N)C(=O)NCC(N)=O`, for which the Activity is given as approximately 25 IU/mg in [8], approximately 0.8 IU/mg in assay [1], 0.34 IU/mg in [2] and less than 0.04 IU/mg in assay [3].
